Bioassay records (PubChem BioAssay)
Shown are actives, neighbours in structure and some others; about 2.1% of the full set was active somewhere.
APJ antagonist: antagonists of human apelin receptor APJ, primary screen, CHO-K1 cells, beta-arrestin complementation, luminescence; actives 0.32% (n = 330,000); AID 2521, 2010; inhibition, % at 20 µM; P35414;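 active means inhibition above about 40% at 20 µM, limit read from the data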;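 further: cells challenged with 10 nM apelin-13 agonist together with compound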
CXCR6 block: CXCR6 receptor inhibitors, primary screen, cell-based, beta-arrestin, luminescence, CHO-K1 PathHunter, 1536-well; C-X-C chemokine receptor type 6 (Homo sapiens), O00574; inhibition, % at 20 µM; actives 0.36% (n = 360,000); in the data active means inhibition above about 34%, passing the limit was not always enough;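 further: antagonist mode with CXCL16 agonist at 10 nM final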
HTR2A ag: mouse Htr2a agonists via beta-arrestin recruitment, primary screen, cell-based, luminescence; CHO-K1 mHTR2A beta-arrestin complementation; percent of 30 µM serotonin response; AID 624169, 2012; actives 0.66% (n = 360,000); activation, % at 7.6 µM;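 active means activation above a run cutoff, the mean activation of all tested compounds plus 3 SD, cut at about 14% in these data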
EBI2 antag: EBI2 receptor antagonists, beta-arrestin recruitment, primary screen, cell-based, luminescence, 7a,25-OHC stimulation, uHTS; 7a,25-OHC stimulated; AID 651636, 2012; actives 0.81% (n = 360,000); G-protein coupled receptor 183 (Homo sapiens), P32249; inhibition, % at 5 µM; in the data active means inhibition above about 38%;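 further: enzyme fragment complementation signal reports receptor beta-arrestin coupling in cells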
Target sequence (P32249 whole entry, looked up, the tested form may be a part): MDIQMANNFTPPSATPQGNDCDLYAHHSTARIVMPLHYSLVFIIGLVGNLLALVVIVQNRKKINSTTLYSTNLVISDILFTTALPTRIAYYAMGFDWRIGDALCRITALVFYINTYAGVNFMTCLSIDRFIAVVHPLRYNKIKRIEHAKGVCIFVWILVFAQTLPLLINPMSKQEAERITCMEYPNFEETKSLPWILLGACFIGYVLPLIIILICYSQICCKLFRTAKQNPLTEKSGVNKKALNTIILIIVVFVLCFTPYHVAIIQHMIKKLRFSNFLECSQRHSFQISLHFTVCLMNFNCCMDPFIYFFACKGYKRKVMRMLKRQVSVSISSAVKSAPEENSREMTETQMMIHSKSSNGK
APJ agonist: agonists of human apelin receptor APJ, primary screen, CHO-K1 cells, PathHunter beta-arrestin, luminescence; P35414; 0% DMSO wells, 100% apelin; activation, % at 20 µM; actives 0.11% (n = 330,000);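 active means activation more than six SD over the plate average, tested at 20 µM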
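Test system: CHO-K1 APJ beta-arrestin complementation cell line. Amount: cell density 1000 per well. Controls: DMSO negative, 10 nM Apelin-13 positive. Signal: luminescent beta-gal fragment complementation, chemiluminescent substrate. Read-out basis: agonist-driven arrestin binding to APJ. Timing: compound stimulation 90 min at 25 °C, detection 60 min.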
CCR6 antagonist: CCR6 receptor antagonists, primary screen, cell-based, CHO-K1, luminescence, beta-arrestin, uHTS | C-C chemokine receptor type 6 (Homo sapiens), P51684 | CHO-K1 CCR6 PathHunter beta-arrestin, CCL20-stimulated | inhibition, % at 20 µM | actives 0.49% (n = 340,000);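 active means compounds whose inhibition of the agonist-driven luminescence signal at 20 µM reaches about 50%, limit read from the data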;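 further: cells stimulated with CCL20 at 14 nM final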
Large screens that a line does not name were inactive.

CC(=O)NC(Cc1cccc(C)c1)C(=O)NC1CCN(C(=O)NCc2ccccc2)CC1 (stereo unspecified)	none
Cc1oc2c(c1C(=O)O)C(=O)c1ccccc1C2=O	none
COC(=O)c1ccccc1NC1=C/C(=N\S(=O)(=O)c2cccs2)c2ccccc2C1=O	CXCR6 block 42.5, CCR6 antagonist 54.0
CC[n+]1c(C)sc2c(C)cc(C)cc21	none
C=CCNC(=O)Nc1ccc2nc(C)sc2c1	none
CCOC(=O)Cc1csc(Nc2c(C)n(C)n(-c3ccccc3)c2=O)n1	CCR6 antagonist 69
CCN(CC)c1ccc(/C=C2\C(=O)N(c3nnc(C)c(=O)[nH]3)N=C2C)cc1	EBI2 antag 62.6
Cc1ccc(-c2noc(CN(C)C(=O)c3ccoc3C)n2)cc1	none
O=C1/C(=C\c2ccc(O)cc2)SC(=S)N1c1cccnc1	APJ antagonist 57, CXCR6 block 49, CCR6 antagonist 64
O=C(Oc1ccccc1F)C1CCN(C(=O)c2ccc(F)cc2)CC1	none
O=C(COC(=O)CCN1C(=O)C2CC=CCC2C1=O)NCCc1ccccc1 (stereo unspecified)	none
CCn1c(SC(=O)NC2CCCCC2)nnc1-c1cccs1	CCR6 antagonist 51
O=[N+]([O-])c1cccc(/C=N/Nc2nc(C(Cl)(Cl)Cl)nc3ccccc23)c1	APJ agonist 15
CCN(CC)c1ccc(/C=C(/C#N)c2nc3ccc(C)cc3[nH]2)c(OC(C)C)c1	CCR6 antagonist 52
N#Cc1cccc(C(=O)OCC(=O)N2CCCc3ccccc32)c1	none
CCNS(=O)(=O)c1ccc(NS(=O)(=O)c2cc(C)ccc2C)cc1	none
O=C1NC(=Nc2ccccc2)SC1Cc1ccccc1 (stereo unspecified)	none
CCCCCCNC(=O)c1cn(CC)c2cc(N3CCN(C)CC3)c(F)cc2c1=O	EBI2 antag 45
CNC(=S)N1N=C(c2ccc(C)cc2)CC1c1ccc(OC)cc1 (stereo unspecified)	EBI2 antag 87.0
CC1OC(CC(=O)O)CC2=C1C(=O)c1c(O)cccc1C2=O (stereo unspecified)	CXCR6 block 73.6, CCR6 antagonist 89.0 (no result: APJ antagonist, APJ agonist)
N#CC(=C1CCCC1)c1nc(-c2ccccc2O)cs1	EBI2 antag 65
COCCCN1C(=O)C(=O)/C(=C(/O)c2ccc(S(=O)(=O)N3CCOCC3)cc2)C1c1ccc(Cl)cc1 (stereo unspecified)	none
CN(C)C(CNc1ccc(C(F)(F)F)cn1)c1ccccc1 (stereo unspecified)	CCR6 antagonist 63
CC(=O)N(CC(=O)Nc1nn(-c2ccccc2)nc1C(N)=O)Cc1ccccc1	none
O=[N+]([O-])c1ccc(N/N=C/c2cccc(O)c2O)c(S(=O)(=O)N2CCOCC2)c1	APJ antagonist 58, CXCR6 block 55, EBI2 antag 41, CCR6 antagonist 72
CCN1CCN(C(=O)c2ccc(C)c(S(=O)(=O)Nc3cccc(C)c3)c2)CC1	none
Cc1ccc(Cc2cnc(N3C(=N)SC(c4ccccc4)C3=O)s2)cc1 (stereo unspecified)	CCR6 antagonist 62
O=C(NC(Cc1c[nH]c2ccccc12)C(=O)NCc1ccc(F)cc1)OCc1ccccc1 (stereo unspecified)	none
COc1ccc(C(C[N+](=O)[O-])C2(c3ccc(OC)c(OC)c3)C(=O)c3ccccc3C2=O)cc1 (stereo unspecified)	CCR6 antagonist 59 (no result: APJ antagonist, APJ agonist)
N#C/C(=C\c1ccc(-c2ccc(F)cc2)o1)C(=O)Nc1nc(-c2cccs2)cs1	CCR6 antagonist 55
COc1cc(/C=C/c2ccc3cccc(O)c3n2)cc(Cl)c1OC	none
COC(=O)c1cc(=O)n(CCc2ccccc2F)c(=Nc2ccc(F)c(Cl)c2)s1	EBI2 antag 68.8
C=CCn1c(N)c(C(=O)Nc2ccc(C)c(C)c2)c2nc3ccccc3nc21	none
CC(C)(C)C(=O)NC(=S)NNC(=O)C(c1ccccc1)c1ccccc1	CXCR6 block 72.1, CCR6 antagonist 79.0
Cc1cc(C)c2c(=N)c3ccccc3n(CCCCCCCCn3c4ccccc4c(=N)c4c(C)cc(C)nc43)c2n1	CXCR6 block 39.9, CCR6 antagonist 106.5 (no result: APJ antagonist, APJ agonist)
COc1cc(/C=C/C(=O)c2ccc([N+](=O)[O-])o2)ccc1O	CCR6 antagonist 74.8
O=C(Nc1ccc(OC(F)(F)F)cc1)C1CC(=O)N(Cc2ccco2)C1 (stereo unspecified)	none
Cc1ccc(NCCC(=O)c2cccs2)cc1C	none
COc1cc(SSc2cc(OC)cc([N+](=O)[O-])c2N)c(N)c([N+](=O)[O-])c1	CCR6 antagonist 54
COc1ccc(/C=C2\SC(=N)N(c3nccs3)C2=O)cc1OC	CCR6 antagonist 59
C/C(=N\NC(=S)NCc1ccccc1)c1ccccc1	none
NC1=C(Cl)C(=O)c2ccc(S(N)(=O)=O)cc2C1=O	none (no result: APJ antagonist, APJ agonist)
COc1ccccc1CN1CC(C(=O)NC2CCOCC2)CCC1=O (stereo unspecified)	none
O=S(=O)(O)c1cc(O)c(N=Nc2ccc(O)cc2O)c2ccccc12	CXCR6 block 39.3, CCR6 antagonist 61.6 (no result: APJ antagonist, APJ agonist)
Cc1c(Cl)cccc1NC(=O)CN1CCC(C(O)(c2ccccc2)c2ccccc2)CC1	EBI2 antag 38
CCN(CC)c1ccc(/C=C2\CCC(/C=C(/C#N)C(=O)Nc3ccccc3F)=C2N2CCOCC2)cc1	CXCR6 block 44.9, CCR6 antagonist 102.0 (no result: APJ antagonist, APJ agonist)
COc1cc(/C=C(\C#N)c2nc3ccc(C)cc3[nH]2)c([N+](=O)[O-])cc1OC	none
COc1ccccc1-c1cc(C(=O)NCc2cccs2)no1	none
O=C1/C(=C/c2ccc(O)cc2)SC(=S)N1CC1CCCO1 (stereo unspecified)	APJ antagonist 49
COc1ccc(Nc2nc(N3CCCCC3)c3ccccc3n2)cc1	none
COc1ccc(CN(C)C(=O)c2ccc(NS(=O)(=O)c3ccc4[nH]c(=O)[nH]c4c3)cc2)c(OC)c1OC	none
CN(C)c1ccc(N=Nc2nccs2)cc1	CXCR6 block 51.2 (no result: APJ antagonist, APJ agonist, CCR6 antagonist)
O=C(O)CCCN1C(=O)/C(=C/c2ccc(-c3nc4ccccc4s3)o2)SC1=S	EBI2 antag 53
COc1ccc(C(=O)/C=C/C(=O)N(CC(=O)NCCC(C)C)Cc2cccs2)c(O)c1	CCR6 antagonist 85 (no result: APJ antagonist, APJ agonist)
CCc1ccc(C2C(C#N)=C(N)C(C#N)(C#N)C3=CCC(C(C)(C)C)CC32)cc1 (stereo unspecified)	CXCR6 block 42.1, CCR6 antagonist 67.6
